procasp7 counter: procaspase-7 activators, primary screen, counter-screen for procaspase-3 activator project, biochemical, absorbance, HTS, human; Caspase-7 (Homo sapiens), P55210; recombinant procaspase-7, Ac-DEVD-pNA absorbance 405 nm; D23A/D198A/D206A triple mutant, cannot self-cleave; scale: DMSO 0, 5 µM enzyme 100; activation, % at 8.5 µM; 0.093% of 330,000 active;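 active means percent activation above the screen-wide mean plus 3 SD, cut at about 25% in these data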
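Assay system – Uncleavable procaspase-7 mutant enzyme · Quantity – 2 µM procaspase-7 mutant as dispensed · Times – 1 h preincubation, 2 h reaction · Dosing – single nominal 8.5 µM compound dose, 0.8% DMSO final · Buffer or medium – Zinc-free 50 mM HEPES buffer, pH 7.4, with NaCl and Triton X-100 · Detection – Epi-absorbance of released pNA at 405 nm, two timepoints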
LANA-H2A inh: blockers of LANA interaction with H2A/H2B – biochemical, FP readout, HTS, primary screen; Protein LANA1 (Human herpesvirus 8 type P (isolate GK18)), Q9QR71; cell-free LANA-H2A/H2B peptide, fluorescence polarization; inhibition, % (no concentration beside the values); 0.6% of 320,000 active; in the data active means inhibition mostly above about 10%, no sharp cut-off; inactive means mostly below about 6.7%
procasp3 activ: activators of human procaspase-3 D3A mutant, primary screen, biochemical, absorbance, PC-3 D3A mutant, single concentration | recombinant procaspase-3 D3A, Ac-DEVD-pNA absorbance 405 nm | activation, % at 8.5 µM | 0.11% of 330,000 active | AID 463141, 2010;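 active means activation above the mean of all tested compounds plus 3 SD, cut at about 21% in these data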;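 further: 0% = DMSO alone and 100% = DMSO wells spiked with extra 5 µM PC-3 D3A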
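assay system = Procaspase-3 D3A mutant | signal = absorbance at 405 nm, 0 and 120 min | times = 1 h preincubation plus 2 h reaction at 25 °C | repeats = single replicate | read-out = % activation between DMSO and enzyme-spiked controls | medium = Zinc-free HEPES saline buffer with Triton X-100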
Yeast superoxide: reduction of superoxide in aged yeast, primary screen, HTS; S. cerevisiae aged cells, superoxide DHE fluorescence; active compounds read low; superoxide response (% of plate mean), % at 10 µM; 0.18% of 330,000 active; AID 2690, 2010;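 active means superoxide response under a set limit, about three screen SD below normal, cut at about 65% in these data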;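 further: yeast aged for seven days with compound at 30 °C before DHE staining; 100% = average MFI of all compound-treated wells on the plate with controls excluded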
ASAP1 GAP inh: inhibitors of human ASAP1 ArfGAP activity, primary screen, biochemical, fluorescence polarization. ASAP1-stimulated ARF1 GTP hydrolysis, GDP FP detection. inhibition, % at 16.5 µM. Arf-GAP with SH3 domain, ANK repeat and PH domain-containing protein 1 (Homo sapiens), …. AID 624377, 2012. 0.19% of 360,000 active; in the data active means inhibition above about 25%;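 further: 0% = vehicle with enzyme and substrate and 100% = no enzyme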
Target sequence (Q9ULH1 325-724 limits assumed): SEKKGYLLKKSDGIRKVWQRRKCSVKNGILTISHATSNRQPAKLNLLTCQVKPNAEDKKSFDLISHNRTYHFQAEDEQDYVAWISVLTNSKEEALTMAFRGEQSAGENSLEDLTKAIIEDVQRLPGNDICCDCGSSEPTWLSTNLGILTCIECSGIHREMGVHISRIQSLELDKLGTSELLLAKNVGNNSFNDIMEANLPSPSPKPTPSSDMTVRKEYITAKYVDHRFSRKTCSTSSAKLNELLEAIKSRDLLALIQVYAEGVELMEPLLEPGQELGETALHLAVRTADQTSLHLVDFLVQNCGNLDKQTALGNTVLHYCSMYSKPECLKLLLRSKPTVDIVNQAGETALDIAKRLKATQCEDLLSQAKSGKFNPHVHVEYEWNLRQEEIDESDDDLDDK
ARFGAP1 inh: inhibitors of rat ARFGAP1 GAP activity, primary screen, biochemical, fluorescence polarization, GDP tracer. 0.26% of 360,000 active. inhibition, % at 16.5 µM. AID 651572, 2012. Arfgap1-stimulated ARF1 GTP hydrolysis, GDP FP detection;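 active means inhibition above a per-plate limit, mean inhibition of low control wells plus 3 SD, cut at about 25% in these data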;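 further: 0% = DMSO wells with enzyme and 100% = wells lacking Arfgap1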
Target sequence (Q62848 1-136 limits assumed): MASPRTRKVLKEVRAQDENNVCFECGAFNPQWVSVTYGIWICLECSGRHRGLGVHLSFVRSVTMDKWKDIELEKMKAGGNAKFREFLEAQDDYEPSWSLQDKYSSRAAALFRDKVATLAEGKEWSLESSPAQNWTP
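Material: truncated rat Arfgap1 GAP domain; Incubation: compound-enzyme preincubation 20 min, reaction 120 min, detection 60 min, 25 °C; Read-out: percent inhibition of Arfgap1-stimulated GTP hydrolysis; Technique: FP, GDP Alexa 633 tracer displaced from anti-GDP antibody, 620/688 nm; Controls: No-Arfgap1 wells (100%) versus DMSO full-reaction wells (0%); Replication: single well per compound.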
* = called active by the depositor; / = not tested or not shown; + = active, no number. The list is not random: actives were taken first. Their share in the collection is about 1.2%.

SMILES | procasp7 counter | LANA-H2A inh | procasp3 activ | Yeast superoxide | ASAP1 GAP inh | ARFGAP1 inh
COc1ccc(CC2C(=O)NC(=O)N(c3ccccc3)C2=O)c(OC)c1 (stereo unspecified) | -6 | -1 | -14 | 112 | 15 | 6
CC1(O)CCN2C(=O)CCc3cccc1c32 (stereo unspecified) | -32 | 12* | -17 | 126 | 0 | -8
Cc1cc(C(=O)OCC(=O)Nc2cccc(F)c2)c(C)n1C1CC1 | -17 | + | 8 | 105 | 2 | -9
CC(=O)O[C@H]1[C@H]2O[C@]23[C@@H]2CC[C@]4(O)C[C@@H](O)CC[C@]4(C)C2CC[C@]3(C)[C@H]1c1ccc(=O)oc1 (stereo partly specified) | 3 | -3 | 4 | 102 | / | /
CC(C)(O)C(=O)Nc1ccc([N+](=O)[O-])c(C(F)(F)F)c1 | -2 | 20* | 1 | 121 | 3 | 11
O=c1c2ccccc2nc(/C=C/c2ccc3c(c2)OCO3)n1-c1ccccc1 | 6 | 11* | 3 | 88 | 4 | 15
CNCCC(Oc1ccc(C(F)(F)F)cc1)c1ccccc1 (stereo unspecified) | -7 | 13* | 0 | 91 | 0 | 4
O=C1NC(=O)C(Sc2ccccc2[N+](=O)[O-])C(=O)N1 | -18 | 5 | -10 | 104 | 42* | 22
CNCCc1ccccc1 | 5 | -3 | -2 | 79 | / | /
CCc1ccc(OCC(=O)N2CCN(Cc3ccc4c(c3)OCO4)CC2)cc1 | 6 | -7 | 1 | 83 | -6 | -4
CN1C(=O)N(C)C(=O)C(NS(=O)(=O)c2ccc(N)cc2)(c2ccccc2)C1=O | / | / | / | / | 3 | 4
CC(C)CC12CN3CCN(CC(C3)C1O)C2 (stereo unspecified) | 10 | 0.7* | -7 | 99 | -6 | 9
CCCC(=O)OCC[N+](C)(C)C | -1 | 20* | 1 | 104 | -11 | 7
CCC1(CCC(C)C)C(=O)NC(=S)NC1=O | / | / | / | / | -18 | -2
COC(=O)C1=C(c2ccccc2)C[C@@H]2CC[C@H]1N2C(=O)NCCCOC(C)C | 8 | -1 | 4 | 96 | -6 | -4
Cc1ccc(-n2c(O)c(C=Nc3ccc(Br)cn3)c(=O)[nH]c2=O)cc1 | -8 | -4 | -9 | 101 | 6 | 1
OCCOCCO | 11 | 1 | 15 | 109 | -2 | 2
C[N+](C)(C)CCc1ccc(O)cc1 | 4 | 11* | 3 | 89 | 12 | -12
O=C(O)Cn1cc(C=C2C(=O)NC(=O)NC2=O)c2ccccc21 | -12 | 6 | -8 | 93 | -6 | 9
O=C1NC(=O)C(Nc2ccc(Cl)c(Cl)c2)C(=O)N1 | / | / | / | / | 47* | 14
CCCC1CCCCC12C(=O)NC(=O)NC2=O (stereo unspecified) | / | / | / | / | -1 | -1
Cn1cc(C(=O)OCC(=O)Nc2ccccc2)c2ccccc21 | 4 | 90* | 5 | 100 | 6 | 15
COc1ccc(CCn2c(O)c(C=Nc3ccc(F)cc3)c(=O)[nH]c2=O)cc1OC | -7 | 15* | -10 | 104 | -1 | 0
O=C(Cn1cc(C=C2C(=O)NC(=O)NC2=O)c2ccccc21)NCC1CCCO1 (stereo unspecified) | -12 | 18* | -10 | 90 | 4 | 4
O=[N+]([O-])c1ccccc1Cl | / | 1 | / | 106 | 0 | 1
SMILES | procasp7 counter | LANA-H2A inh | procasp3 activ | Yeast superoxide | ASAP1 GAP inh | ARFGAP1 inh
Fc1cccc(C2NCCc3[nH]cnc32)c1 (stereo unspecified) | -8 | -1 | 8 | 101 | 2 | -1
CN1CCN(c2ccc([N+](=O)[O-])c3no[n+]([O-])c23)CC1 | 3 | 38* | -5 | 141 | -7 | 8
CN(C)N=O | 11 | 49* | 15 | 90 | 12 | 1
CN(C)c1ccc(/C=C/C=C2/C(=O)NC(=O)N(c3ccccc3)C2=O)cc1 | / | / | / | / | 28* | 5
CC(C)OP(=O)(OC(C)C)C(NCc1ccccc1)c1ccccc1 (stereo unspecified) | -2 | -1 | -1 | 100 | 8 | 6
Cc1sc(-n2c(C)cc(C=C3C(=O)NC(=O)NC3=O)c2C)c(C#N)c1C | -20 | 17* | 0 | 97 | 9 | 5
CN1C(=O)C(=Cc2cn(CC(=O)N3CCCC3)c3ccccc23)C(=O)N(C)C1=O | -5 | 12 | 3 | 82 | 3 | -8
N#CC12CNCC1CN=N2 (stereo unspecified) | 6 | 18* | -6 | 110 | -7 | 6
O=S(=O)(NC1CCCCC1)OCC(Cl)(Cl)Cl | -5 | 0 | 1 | 92 | -3 | 4
O=c1c2ccccc2nc(/C=C/c2ccccn2)n1-c1ccccc1 | 0 | -2 | -2 | 106 | -10 | 6
COc1cc2c(cc1OC)CN(c1ccc([N+](=O)[O-])c(C(F)(F)F)c1)CC2 | -49 | 5 | -22 | 106 | 13 | 15
CCN(CC)N=O | 4 | 3 | 6 | 108 | 6 | -7
Cn1cc(C(=O)OCC(=O)Nc2ccccc2Cl)c2ccccc21 | / | / | / | / | -14 | 1
Cc1c(CCN)ccc2c1[nH]c1ccccc12 | -20 | 2 | -1 | 65* | -5 | 2
COc1ccc(CC2C(=O)N(c3ccccc3)C(=O)N(c3ccccc3)C2=O)c(OC)c1 | -6 | 13* | -9 | 122 | 7 | -6
CC12CN3CCN(CC(C3)C1O)C2 (stereo unspecified) | 3 | 2 | 4 | 103 | -2 | -1
O=C(C1CCCN(S(=O)(=O)c2cccc3nsnc23)C1)N1CCC2(CC1)OCCO2 (stereo unspecified) | 2 | 45* | -2 | 97 | -5 | 3
CCCN1CCc2cccc3c2[C@H]1Cc1ccc(O)c(O)c1-3 | -27 | 10 | -20 | 33* | / | /
O=C1NC(=S)NC(=O)C1C1CCCCC1 | -33 | 15* | -17 | 99 | -3 | -7
CCN1C(=O)NC(=O)/C(=C\c2cn(CC(=O)N3CCCCC3C)c3ccccc23)C1=O (stereo unspecified) | -5 | 33* | -4 | 90 | / | /
